Measured values collected from several papers.
Lines come from different studies, so protocols differ.
Effect on: cell growth or viability

SMILES | cell line | method | concentration | time | quantity | value
Cc1n[nH]c2ccc3nc(-c4ccc(C(=O)NCCN(C)C)cc4)c4c(c3c12)CCC(F)(F)C4 | MV4-11 | resazurin | – | 72 h | GI50 | 132 nM
C[C@H](N)C(=O)Nc1ccccc1/N=c1\cc(-c2ccc3c(c2)OCCO3)oc2cc(F)ccc12 | MDA-MB-468 | CCK-8 | 1 µM | – | inhibition | 12.8%
O=C(/C=C/c1cccc(C(=O)NO)c1)NO | HBL1 | ATP luminescence | 0.1 µM | 5 days | viability | 119%
COc1ncccc1Cn1nc(-c2ccc(CO)o2)c2ccccc21 | RBE | ATP luminescence | – | – | IC50 | 229 nM
CN(C)CCN(C)C(=O)c1ccc(-c2nc3ccc4[nH]ncc4c3c3c2CC(F)(F)CC3)cc1 | MV4-11 | resazurin | – | 72 h | GI50 | 748 nM
OCc1ccc(-c2ccn(Cc3ccccc3)n2)o1 | RBE | ATP luminescence | 46 µM | 72 h | inhibition | 47%
O=C(NCCCN1CCOCC1)c1ccc(-c2nc3ccc4[nH]ncc4c3c3c2CCCC3)cc1 | MV4-11 | resazurin | – | 72 h | GI50 | 413 nM
OCC1CCC(c2nn(Cc3ccccc3)c3ccccc23)O1 (stereo not shown) | RBE | ATP luminescence | 46 µM | 72 h | inhibition | 13%
NCCC(=O)Nc1ccccc1/N=c1\cc(-c2ccc3c(c2)OCCO3)oc2cc(F)ccc12 | MDA-MB-468 | CCK-8 | 1 µM | – | inhibition | 31.2%
O=C(Nc1cccc(Br)c1)c1cccc(S(=O)(=O)N2CCCCCC2)c1 | HBL1 | ATP luminescence | 1 µM | 5 days | viability | 101%
CN(C)CCN(C)C(=O)c1ccc(-c2nc3ccc4[nH]ncc4c3c3c2CCCCC3)nc1 | MV4-11 | resazurin | – | 72 h | GI50 | 1200 nM
NCc1ccc(-c2nn(Cc3ccccn3)c3cccnc23)o1 | RBE | ATP luminescence | 46 µM | 72 h | inhibition | 74%
O=C(CCCCCCC(=O)Nc1ccccc1)NO | HBL1 | ATP luminescence | 0.1 µM | 5 days | viability | 132%
CCN(Cc1ccc(F)cc1F)c1ccc(CO)c(Cl)c1 | RBE | ATP luminescence | 46 µM | 72 h | inhibition | 82%
NC(=O)c1ccc(-c2nc3ccc4[nH]ncc4c3c3c2CCCC3)cc1 | MV4-11 | resazurin | – | 72 h | GI50 | 57 nM
OCc1ccc(-c2nn(Cc3ccccc3)c3ccc(F)cc23)o1 | RBE | ATP luminescence | – | – | IC50 | 977 nM
O=C(Nc1ccccc1/N=c1\cc(-c2ccc3c(c2)OCO3)oc2ccccc12)N1CCNCC1 | MDA-MB-468 | CCK-8 | 1 µM | – | inhibition | -5.89%
CN1CCN(C(=O)c2ccc(-c3nc4ccc5[nH]ncc5c4c4c3CCCC4)cc2)CC1 | MV4-11 | resazurin | – | 72 h | GI50 | 1300 nM
COc1ccc2/c(=N/c3ccccc3NC(=O)[C@@H](N)C(C)(C)C)cc(-c3ccc4c(c3)OCCO4)oc2c1 | MDA-MB-468 | CCK-8 | 1 µM | – | inhibition | 10.8%
O=C(NC1CCCCC1)c1ccc(-c2nc3ccc4[nH]ncc4c3c3c2CCCC3)cc1 | MV4-11 | resazurin | – | 72 h | GI50 | 4300 nM
COCCC(=O)Nc1ccccc1/N=c1\cc(-c2ccc3nc(N)oc3c2)oc2ccccc12 | MDA-MB-468 | CCK-8 | 1 µM | – | inhibition | 0.9%
CN(C)CCN(C)C(=O)c1ccc(-c2nc3ccc4[nH]ncc4c3c3c2CCCCC3)cn1 | MV4-11 | resazurin | – | 72 h | GI50 | 581 nM
NCC(=O)Nc1ccccc1/N=c1\cc(-c2ccc3c(c2)OCCO3)oc2ccccc12 | MDA-MB-468 | CCK-8 | 1 µM | – | inhibition | 4.61%
OCc1coc(-c2nn(Cc3ccccc3)c3ccccc23)n1 | RBE | ATP luminescence | 46 µM | 72 h | inhibition | 32%
CS(=O)(=O)NCCC(=O)Nc1ccccc1/N=c1\cc(-c2ccc3nc(N)oc3c2)oc2ccccc12 | MDA-MB-468 | CCK-8 | 1 µM | – | inhibition | 3.19%
OCc1ccc(-c2nn(Cc3ccccn3)c3cccnc23)o1 | RBE | ATP luminescence | 46 µM | 72 h | inhibition | 76%
COc1ccc2/c(=N/c3ccccc3NC(=O)[C@H](C)N)cc(-c3ccc4c(c3)OCCO4)oc2c1 | MDA-MB-468 | CCK-8 | 1 µM | – | inhibition | 13.4%
O=C(CCCCCCSc1ccc2ccccc2c1)NO | HBL1 | ATP luminescence | 0.5 µM | 5 days | viability | 113%
